Common to all, as to assay type: cell-based
A short description of test [1]: Activation of rat TRPV3 expressed in HEK293 cells assessed as stimulation of intracellular Ca2+ levels. The essentials: (§1)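 HEK293 cells stably transfected with rat TRPA1, rat TRPM8 or rat TRPV3 cDNA. Compounds were applied and the rise in intracellular Ca2+ was recorded.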
A short description of test [2]: Inhibition of rat TRPV3 expressed in HEK293 cells assessed as reduction in 100 uM thymol-stimulated increase in intracellular Ca2+ levels.
For test [3], the target named is T1, Transient receptor potential cation channel subfamily M member 8 (Rattus norvegicus, UniProt Q8R455). Kind of test: Inhibition of rat TRPM8 expressed in HEK293 cells assessed as reduction in 20 uM menthol-stimulated increase in intracellular Ca2+ levels. In short, it runs like this: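 IC50 on rat TRPM8 stably expressed in HEK293 cells, measured as inhibition of the intracellular Ca2+ response to icilin or menthol. Means ± SEM, N = 3.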

For test [4], the target named is T1, Transient receptor potential cation channel subfamily M member 8. Kind of test: Activation of rat TRPM8 expressed in HEK293 cells assessed as stimulation of intracellular Ca2+ levels. In short, it runs like this: as §1
Test [5] addresses Transient receptor potential cation channel subfamily A member 1 (Rattus norvegicus) (UniProt Q6RI86). Put plainly: Activation of rat TRPA1 expressed in HEK293 cells assessed as stimulation of intracellular Ca2+ levels relative to 100 uM allyl isothiocyanate. The essentials:
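Efficacy on stably transfected rat TRPA1-HEK293 cells is the intracellular Ca2+ rise expressed as percent of the allyl isothiocyanate response. Means ± SEM, N = 3.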

For test [6], the target named is T2, Transient receptor potential cation channel subfamily A member 1 (Rattus norvegicus, UniProt Q6RI86). Put plainly: Inhibition of rat TRPA1 expressed in HEK293 cells assessed as reduction in 100 uM allyl isothiocyanate-stimulated increase in intracellular Ca2+ levels. In short, it runs like this: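 Rat TRPA1-HEK293 stable cells were preincubated 5 min with compound, then incubation continued with allyl isothiocyanate.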

The target in test [7] is Transient receptor potential cation channel subfamily M member 8 (Rattus norvegicus) (UniProt Q8R455). Kind of test: Activation of rat TRPM8 expressed in HEK293 cells assessed as stimulation of intracellular Ca2+ levels relative to 4 uM ionomycin. The essentials: (§2)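 Efficacy on HEK293 cells stably expressing rat TRPM8 or rat TRPV3 is the intracellular Ca2+ elevation expressed as percent of the ionomycin response.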

In another test the test system is HEK293. Kind of test: Activation of rat TRPV3 expressed in HEK293 cells assessed as stimulation of intracellular Ca2+ levels relative to 4 uM ionomycin. The essentials:
as §2

Test [8] addresses T2, Transient receptor potential cation channel subfamily A member 1. Put plainly: Activation of rat TRPA1 expressed in HEK293 cells assessed as stimulation of intracellular Ca2+ levels. In short, it runs like this:
as §1

In test [9] the target is T1, Transient receptor potential cation channel subfamily M member 8. Put plainly: Inhibition of rat TRPM8 expressed in HEK293 cells assessed as reduction in […] icilin-stimulated increase in intracellular Ca2+ levels.

T1 sequence (Q8R455 whole entry): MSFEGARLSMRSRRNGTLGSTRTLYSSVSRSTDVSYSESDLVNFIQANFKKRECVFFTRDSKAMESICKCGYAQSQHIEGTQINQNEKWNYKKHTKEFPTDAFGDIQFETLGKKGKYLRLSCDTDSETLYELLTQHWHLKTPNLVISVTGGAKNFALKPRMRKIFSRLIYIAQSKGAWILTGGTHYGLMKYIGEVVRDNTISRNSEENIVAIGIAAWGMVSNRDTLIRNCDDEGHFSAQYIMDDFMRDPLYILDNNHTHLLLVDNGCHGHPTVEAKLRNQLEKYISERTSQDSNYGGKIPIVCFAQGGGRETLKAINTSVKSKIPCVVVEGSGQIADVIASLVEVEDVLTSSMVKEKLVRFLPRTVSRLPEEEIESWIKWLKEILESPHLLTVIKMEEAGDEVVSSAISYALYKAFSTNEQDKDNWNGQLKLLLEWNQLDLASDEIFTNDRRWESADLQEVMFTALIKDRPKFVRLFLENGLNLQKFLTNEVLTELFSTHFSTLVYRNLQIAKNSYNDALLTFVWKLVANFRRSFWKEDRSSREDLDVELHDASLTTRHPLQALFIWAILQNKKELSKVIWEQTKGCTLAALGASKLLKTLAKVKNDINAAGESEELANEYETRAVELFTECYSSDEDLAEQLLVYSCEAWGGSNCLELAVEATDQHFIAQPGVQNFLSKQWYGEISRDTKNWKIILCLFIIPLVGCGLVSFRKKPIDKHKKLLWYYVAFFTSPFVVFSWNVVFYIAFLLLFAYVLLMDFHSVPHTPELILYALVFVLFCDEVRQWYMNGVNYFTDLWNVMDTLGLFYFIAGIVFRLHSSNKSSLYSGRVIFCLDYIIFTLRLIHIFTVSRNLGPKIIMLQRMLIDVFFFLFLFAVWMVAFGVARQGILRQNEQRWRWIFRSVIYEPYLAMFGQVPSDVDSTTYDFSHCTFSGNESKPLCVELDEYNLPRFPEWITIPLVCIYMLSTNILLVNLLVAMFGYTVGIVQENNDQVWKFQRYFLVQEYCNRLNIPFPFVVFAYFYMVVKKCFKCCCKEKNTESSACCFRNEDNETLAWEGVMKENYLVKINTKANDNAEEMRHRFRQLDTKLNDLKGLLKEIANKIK
T2 sequence (Q6RI86 whole entry): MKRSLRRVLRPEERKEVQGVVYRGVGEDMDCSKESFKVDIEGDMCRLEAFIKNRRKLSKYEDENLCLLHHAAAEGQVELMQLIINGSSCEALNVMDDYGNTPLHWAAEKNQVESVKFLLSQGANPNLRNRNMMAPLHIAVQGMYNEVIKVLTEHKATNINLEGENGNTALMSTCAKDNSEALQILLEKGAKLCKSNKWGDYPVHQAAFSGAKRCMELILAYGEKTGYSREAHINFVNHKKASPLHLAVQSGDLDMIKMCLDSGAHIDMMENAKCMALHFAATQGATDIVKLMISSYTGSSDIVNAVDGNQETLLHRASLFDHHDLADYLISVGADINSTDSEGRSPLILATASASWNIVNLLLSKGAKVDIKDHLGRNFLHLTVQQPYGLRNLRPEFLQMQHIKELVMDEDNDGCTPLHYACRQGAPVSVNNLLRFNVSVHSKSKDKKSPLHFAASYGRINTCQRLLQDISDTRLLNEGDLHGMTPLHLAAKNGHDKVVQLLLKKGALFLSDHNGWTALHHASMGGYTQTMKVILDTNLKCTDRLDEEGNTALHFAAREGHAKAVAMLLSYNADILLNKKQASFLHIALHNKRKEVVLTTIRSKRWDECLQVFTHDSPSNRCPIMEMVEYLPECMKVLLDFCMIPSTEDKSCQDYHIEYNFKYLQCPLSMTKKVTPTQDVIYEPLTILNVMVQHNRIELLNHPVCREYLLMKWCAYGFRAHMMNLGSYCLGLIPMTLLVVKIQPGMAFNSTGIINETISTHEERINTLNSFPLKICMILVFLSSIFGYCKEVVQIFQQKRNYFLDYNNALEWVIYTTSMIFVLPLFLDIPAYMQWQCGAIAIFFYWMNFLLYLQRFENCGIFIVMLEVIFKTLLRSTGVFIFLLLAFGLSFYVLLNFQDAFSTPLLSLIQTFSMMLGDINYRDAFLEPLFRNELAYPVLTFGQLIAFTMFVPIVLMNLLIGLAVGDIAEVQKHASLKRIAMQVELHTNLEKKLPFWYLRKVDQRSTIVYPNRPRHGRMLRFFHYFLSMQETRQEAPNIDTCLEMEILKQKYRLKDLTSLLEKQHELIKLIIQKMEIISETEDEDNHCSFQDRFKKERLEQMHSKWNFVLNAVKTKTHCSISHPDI
Sequence of Transient receptor potential cation channel subfamily A member 1 (Rattus norvegicus) (Q6RI86 whole entry): as above
Sequence of Transient receptor potential cation channel subfamily M member 8 (Rattus norvegicus) (Q8R455 whole entry, looked up): as the sequence (Q8R455 whole entry) above

As usually defined, the EC50 is the midpoint of the concentration-response curve. For orientation: IC50 means the concentration that gives 50% inhibition. Turning to `Cc1ccc(C(C)C)c(C(=O)Nc2ccc(C(C)(C)C)cc2)c1`, the EC50 worked out at 1200 nM in [1], 600 nM in test [4] and 600 nM in [8]. The IC50 in test [2] came to 1100 nM; in test [3], 1200 nM; in test [6], 840 nM; in [9] it was 1900 nM. Also, the Efficacy in [5] amounted to 97.9%; in test [7] it was 40%; in the test on HEK293, 36.5%.

The record behind these values is ChEMBL document CHEMBL2086321, “Modulation of thermo-transient receptor potential (thermo-TRP) channels by thymol-based compounds” (Bioorg Med Chem Lett, 2012).
